The values below come from ChEMBL document CHEMBL1123418, “N-imidazolylchroman-4-ones, N-imidazolyl-1-tetralones, and their alcohols as hypolipemic agents raising high-density lipoproteins” (1986).

Each structure is given as a SMILES string. Values joined by “and” are separate entries in the source; they are usually repeats but may differ in a detail not shown here. Equal values may be shown once.

Experiment [1] deals with Rattus norvegicus. Briefly: Percent change in low density lipoproteins cholesterol concentration in serum from normocholesterolemic rats at dose 50 mg/kg (po).
In experiment [2] the test system is Rattus norvegicus. Briefly: Compound was tested for Hepatic peroxisomal proliferation effect in male rats treated for 7 days at dose 50 mg/kg concentration of hepatic proteins(mg/g) in liver. The format is functional, organism-based. Also noted: dose 50 mg/kg.
In experiment [3] the test system is Rattus norvegicus. The experiment in a line: Compound was tested for Enzyme induction effect in male rats treated for 5 days at dose 75 mg/kg concentration of cytochrome […]( mmol/mg) in protein. Type of experiment: functional. Conditions: dose 50 mg/kg; in the assay text read “50 mg/kg” for “75 mg/kg”. In short, it runs like this: (§1)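 Male OFA-ICO SD rats were dosed orally for 5 days, with test compounds at 50 mg/kg/day and sodium phenobarbital at 75 mg/kg/day. Liver was homogenized in 1.15% KCl-0.01 M phosphate, pH 7.5. Microsomes were spun from the 9000g supernatant at 105000g and assayed for protein, cytochrome P-450, aniline p-hydroxylation (µmol p-aminophenol/20 min) and aminopyrine N-demethylation (µmol HCHO/5 min). Liver/body weight was also recorded. Mean ± SEM of four rats; Dunnett's test.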

The subject of experiment [4] is Rattus norvegicus. Briefly: Compound was tested for Hepatic peroxisomal proliferation effect in male rats treated for 7 days at dose 50 mg/kg palmitoyl-CoA oxidation activity(per mg) of protein. Type of experiment: functional. In short, it runs like this:
(§2)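 Male OFA-ICO SD rats received oral doses of 50 mg/kg/day for 1 week. Liver was homogenized in 0.25 M sucrose-0.01 M phosphate-0.1% ethanol, pH 7, then diluted in incubation buffer with 0.1% Triton X-100 and centrifuged. Supernatants were assayed for catalase (K, sec⁻¹), carnitine acetyltransferase (nmol CoASH/min) and cyanide-insensitive palmitoyl-CoA oxidation (nmol NAD⁺ reduced/min). Mean ± SEM of three rats; Dunnett's test.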

Experiment [5] has as its system Rattus norvegicus. Briefly: Percent increase in liver weight in rats when a 50 mg/Kg dose was administered. Type of experiment: functional.
Experiment [6] has as its system Rattus norvegicus. The experiment in a line: Compound was tested for Enzyme induction effect in male rats treated for 5 days at dose 75 mg/kg aminopyrine N-demethylase activity(per g) of liver. Type of experiment: functional. Conditions: dose 50 mg/kg; in the assay text read “50 mg/kg” for “75 mg/kg”. The method, boiled down: as §1
Experiment [7] has as its system Rattus norvegicus. The experiment in a line: Compound was tested for Hepatic peroxisomal proliferation effect in male rats treated for 7 days at dose 50 mg/kg carnitine acetyl transferase activity(per mg) of protein. Type of experiment: functional. The method, boiled down: as §2
The nature of experiment [8]: Compound was tested for Hepatic peroxisomal proliferation effect in male rats treated for 7 days at dose 50 mg/kg ratio of % liver weight to % body weight. The format is functional.
Experiment [9] relates to Rattus norvegicus. The experiment in a line: Percent change in total cholesterol concentration in serum from hypercholesterolemic rats at dose 50 mg/kg (po). The format is functional. The note with it: 50 mg/kg.
Experiment [10] deals with Rattus norvegicus. Briefly: Compound was tested for Hepatic peroxisomal proliferation effect in male rats treated for 7 days at dose 50 mg/kg protein. The format is functional.
Experiment [11] concerns Rattus norvegicus. Briefly: Compound was tested for Enzyme induction effect in male rats treated for 5 days at dose 50 mg/kg concentration of microsomal proteins(mg/g) in liver.
Experiment [12] relates to Rattus norvegicus. Briefly: Percent increase in liver weight in rats when administered perorally. The format is functional.
Experiment [13] relates to Rattus norvegicus. The experiment in a line: Compound was tested for Enzyme induction effect in male rats treated for 5 days at dose 75 mg/kg aniline p-hydroxylase activity(per g) of liver. The format is functional. Conditions: dose 50 mg/kg; in the assay text read “50 mg/kg” for “75 mg/kg”. The method, boiled down: as §1
Experiment [14] relates to Rattus norvegicus. Briefly: Percent change in triglyceride concentration in serum from normocholesterolemic rats at dose 50 mg/kg (po).
Experiment [15] is described as follows: Percent change in high density lipoprotein cholesterol.
Experiment [16] in a line: Compound was tested for Enzyme induction effect in male rats treated for 5 days at dose 75 mg/kg ratio of % liver weight to % body weight. The format is functional. Conditions: dose 50 mg/kg; in the assay text read “50 mg/kg” for “75 mg/kg”. The method, boiled down: as §1

As for `Cc1cccc(Nc2cc(Cl)nc(SCC(=O)NCCO)n2)c1C` [PIRINIXIL], the Change with Rattus norvegicus [1] is -19%; with Rattus norvegicus [5], 42%; with Rattus norvegicus [9] it was -43% and -23%; with Rattus norvegicus [12] it was 54%; in the experiment on Rattus norvegicus [14] it was -48%. Further, the Concentration is 237 in the experiment with Rattus norvegicus [2] and 25 in the experiment on Rattus norvegicus [11]. Further, the Activity was 0.82 with Rattus norvegicus [3]; 16.2 in the experiment on Rattus norvegicus [4]; 0.69 in the experiment with Rattus norvegicus [6]; 69.8 in the experiment with Rattus norvegicus [7]; 58.8 with Rattus norvegicus [10]; 0.64 with Rattus norvegicus [13]. For the same molecule, the figures for the Ratio in experiment [8] and in [16] were 5.31% and 4.99%, respectively. The “Percent change in HDL cholesterol” value in experiment [15] is -9.
